{"data": "Experimental data from different studies", "target": "D(1A) dopamine receptor (DRD1, Homo sapiens, UniProt P21728)"}
{"SMILES": "O=C1c2ccccc2CCN1CCCCN1CCN(c2cccc(Cl)c2Cl)CC1", "read-out": "cell-free assay", "technique": "radioligand", "endpoint": "Ki", "value": "511 nM"}
{"SMILES": "CCOCc1nc(O)c(-c2nnc(Cc3ccc(Cl)cn3)o2)c(O)c1-c1c(OC)cccc1OC", "read-out": "ligand displacement", "technique": "radioligand", "endpoint": "IC50", "value": "> 30000 nM"}
{"SMILES": "CCCOc1cc2c(cc1O)[C@@H]1Cc3c(Br)cc(O)c(OCC(F)(F)F)c3CN1CC2", "read-out": "cAMP", "mode": "antagonist", "technique": "TR-FRET", "endpoint": "IC50", "value": "248 nM"}
{"SMILES": "CN(CCCCNC(=O)c1cc2ccccc2[nH]1)[C@@H]1Cc2cccc3[nH]c(=O)n(c23)C1", "read-out": "ligand displacement", "technique": "radioligand", "endpoint": "Ki", "value": "> 7900 nM"}
{"SMILES": "CCCCN1CCC(COC(=O)c2ccc(N)c(OCF)c2)CC1", "read-out": "cell-free assay", "technique": "radioligand", "endpoint": "Ki", "value": "> 10000 nM"}
{"SMILES": "C[C@@H]1Cc2ccccc2N1C(=O)NCCCCN(C)[C@@H]1Cc2cccc3[nH]c(=O)n(c23)C1", "read-out": "ligand displacement", "technique": "radioligand", "endpoint": "Ki", "value": "> 10000 nM"}
{"SMILES": "CCCOc1cc2c(cc1O)[C@@H]1Cc3c(Br)cc(O)c(OCC(F)F)c3CN1CC2", "read-out": "cAMP", "mode": "antagonist", "technique": "TR-FRET", "endpoint": "IC50", "value": "1450 nM"}
{"SMILES": "O=C1c2ccccc2CCN1CCCCN1CCN(c2ccccn2)CC1", "read-out": "cell-free assay", "technique": "radioligand", "endpoint": "Ki", "value": "1660 nM"}
{"SMILES": "CCCCOc1c(O)cc(Br)c2c1CN1CCc3cc(OCC(F)F)c(O)cc3[C@@H]1C2", "read-out": "cAMP", "mode": "antagonist", "technique": "TR-FRET", "endpoint": "IC50", "value": "318 nM"}
{"SMILES": "COc1ccc2c(c1)C(=O)N(CCCN1CCN(c3ccccc3OC)CC1)C2", "read-out": "cell-free assay", "technique": "radioligand", "endpoint": "Ki", "value": "6220 nM"}
